Source: PMC2752669 (Biochemistry, 2009)
Ends that are not written are not given here.

Key:
[1] = test system: A-site RNA hp-AS-pwk annealed to 5'-biotin-DNA; assay: Peptide bead ELISA assay, hp-AS-pwk; assay type: binding, E. coli; details: 1 μM biotin-tagged RNA, 4 days, 4 °C; anti-biotin-alkaline phosphatase, BCIP
In short: (§1)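 Peptide beads washed, blocked overnight at 4 °C, then incubated 4 days at 4 °C with 1 μM biotin-tagged RNA (fresh RNA added daily) in HEPES-KOH pH 7.5/100 mM KCl/5 mM MgCl2 buffer. Buffer-only beads served as background. Detection: anti-biotin–alkaline phosphatase (1:8000, 1 h, room temperature), then BCIP (0.165 μg/μl, pH 9.5) overnight at 4 °C.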

[2] = test system: other RNA targets; assay: Preliminary in vitro solution binding studies
[3] = test system: helix 17 (h17) RNA from 16S rRNA; assay: Peptide bead ELISA assay, h17 control; assay type: binding; details: biotin-tagged h17, 4 days, 4 °C; anti-biotin-alkaline phosphatase, BCIP
In short: as §1

[4] = test system: hp-AS (RNA, rRNA) GGCGUCACACCUUCGGGUGAAGUCGCC; assay: ESI-MS titration; details: NH4+ 100 mM; apparent; 100 mM NH4OAc, 50% 2-propanol, pH 6.7, 25 °C
[5] = test system: A-site RNA over TAR RNA; assay: ESI-MS competition, A-site RNA versus TAR RNA; assay type: binding; details: data not shown
[6] = test system: A-site RNA hairpin hp-AS (bacterial 16S rRNA); assay: Enzymatic; assay type: binding, E. coli; details: 5 to 120 μM peptide, pH 7.2, 37 °C
In short: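 3′-32P-pCp-labelled hp-AS (1 μl, 250,000 cpm) preincubated with test peptide (0–120 μM) in 10 mM Tris-HCl pH 7.2, 15 mM NaCl, 1 mM EDTA, 37 °C, 1.5 h. RNase A (1 μl, 0.002 U/μl) was added to 5 μl final for 30 min at 37 °C, quenched on dry ice, formamide-denatured and gel-resolved beside an alkaline-hydrolysis ladder. Fraction bound versus peptide was curve-fitted for Kd; two independent experiments.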

[7] = test system: A-site RNA hairpin hp-AS (bacterial 16S rRNA); assay: ESI-MS binding to hp-AS; design: species or system E. coli; details: 1 μM RNA
In short: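 Hairpin RNA renatured in 100 mM NH4OAc (pH 6.7). 1 μM RNA mixed with peptide (0–375 μM), room temperature, 10 min, in 50% 2-propanol/100 mM NH4OAc pH 6.7, then ESI-MS. Fraction bound taken from summed complex versus free-RNA peak intensities. Salt series: 34 μM peptide at 30–200 mM NH4OAc. pH series: 34 μM peptide, 100 mM NH4OAc, pH 5.0–7.6.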

[8] = test system: E. coli S30 extract translation system; assay: In vitro translation inhibition; assay type: biochemical
In short: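 E. coli S30 extract for circular DNA, with pBESTluc plasmid carrying firefly luciferase. Amino acids, S30 premix and increasing peptide concentrations in 50 μl, 37 °C for 1–2 h. Quenched on ice 5 min, luciferase reagent added, luminescence read. Background from a sample without DNA template.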

[9] = test system: A-site RNA hairpin hp-AS (bacterial 16S rRNA); assay: Isothermal titration calorimetry of peptide into hp-AS; assay type: binding, E. coli; details: 10 mM potassium phosphate, 100 mM KCl, pH 7.2, 10 °C; average of three independent experiments
In short: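 RNA and test peptide were dialysed against water, dried, redissolved in buffer and degassed at 5 °C for 7 min. After a 2 μl preliminary injection, which was discarded, 20 μl injections of peptide (250–600 μM) went into hp-AS RNA (20–40 μM), spaced 300 s. Heats of peptide dilution into buffer without RNA were subtracted.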

[10] = molecular target: T1, HPVHHYQ-NH2 peptide; assay: RNase A footprinting
T1 chain: HPVHHYQ-NH2

[11] = molecular target: T1, HPVHHYQ-NH2 peptide; assay: ITC
[12] = molecular target: T1, HPVHHYQ-NH2 peptide; assay: RNase A footprinting
[13] = molecular target: T2, LPLTPLP peptide on beads; assay: bead fluorescence
T2 chain: LPLTPLP

[14] = molecular target: T3, HPVHHYQ peptide on beads; assay: bead fluorescence
T3 chain: HPVHHYQ

[15] = molecular target: T2, LPLTPLP peptide on beads; assay: bead ELISA
[16] = molecular target: T3, HPVHHYQ peptide on beads; assay: bead ELISA

LPLTPLP
Bead ELISA response with A-site RNA [1]: bind to the A-site RNA | Binding to other RNA targets [2]: binds to other RNA targets | Bead ELISA binding to h17 [3]: No binding was observed

H-HPVHHYQ-NH2
Kd [4]: 29 ± 2 µM

HPVHHYQ-NH2
Preference for A-site RNA over TAR RNA [5]: five-fold preference for the A-site RNA over TAR RNA | Residues protected from RNase A cleavage [6]: residues G1494 and U1495 are protected by the peptide | Residues with enhanced RNase A cleavage [6]: enhanced at residues A1492 and A1493 | Effect of pH on ratio of free RNA to RNA-peptide complexes ([7]; pH 5.0 to 7.6, 100 mM NH4OAc, 50% IPA, 34 μM peptide, data not shown): no significant change | Kd ([7]; read-out: Apparent dissociation constant (ESI-MS), 0–375 μM peptide, 100 mM NH4OAc, pH 6.7, 50% 2-propanol, 25 °C, 10 min, average of three independent experiments): 29 ± 2 µM | Inhibition of in vitro protein synthesis ([8]; 34 μM peptide, 37 °C, 1–2 h): no inhibition was observed | Remaining (luciferase) enzyme activity ([8]; 620 μM peptide, 37 °C, 1–2 h): approximately 50% | IC50 compared with neomycin ([8]; in vitro translation inhibition): high compared with the known antibiotic neomycin | Enthalpy ΔH [9]: -0.56 ± 0.05 kcal/mol | Entropy −TΔS [9]: -6.5 ± 0.3 kcal/mol

HPVHHYQ
Bead ELISA response with A-site RNA [1]: much stronger response than LPLTPLP | Bead ELISA binding to h17 [3]: No binding was observed

B1: hp-AS (structured_RNA)
RNA: GGCGUCACACCUUCGGGUGAAGUCGCC
Kd [10]: 16 ± 4 µM | Kd [11]: 2 ± 0.4 µM | Kd [12]: 18 ± 4 µM

B2: F-human-hp-AS (structured_RNA)
RNA: GGCGUCGCUACUUCGGUAAAAGUCGCC
binding result [13]: no binding | binding result [14]: no binding

B3: F-TAR (structured_RNA)
RNA: GGCAGAUCUCAGCCUGGGAGCUGUCUGCC
binding result [13]: no binding | binding result [14]: no binding

B4: F-hp-AS (structured_RNA)
RNA: GGCGUCACACCUUCGGGUGAAGUCGCC
binding result [13]: binds

B5: h17 annealed to 5'-biotin-DNA (mixed)
RNA: GGCGGGGAGGAAGGGAGUAAAGUUAAUACCUUUGCUCAUUGACGUUACCCGCCGGUGCGGAUGGCGAUUGCU
DNA: AGCAATCGCCATCCGCACC
binding result [15]: no binding | binding result [16]: no binding
